Like-named read-outs stand apart in the source and are kept apart here.
Legend:
[1] = Population pharmacokinetic analysis of clinical plasma concentration data; format: in vivo, human
How it was run: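 Plasma sampled 1, 18, 23 and 36–48 h post-infusion. Assayed by LC-MS/MS (0.5–500 µg/mL), sub-0.5 µg/mL values dropped. Modelled in NONMEM with FOCE, log-normal IIV, stepwise covariates (forward P < .01, backward P < .001) and bootstrap uncertainty. T1/2 taken from 100 000 parameter draws.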

serum albumin = settings: intravenous dose; unchanged by drug concentration, renal impairment or hepatic function; cited from earlier work
S. aureus = settings: neutropenic murine thigh model; cited from earlier work
[2] = cited from earlier work
[3] = system: Staphylococcus aureus, Streptococcus pyogenes, Streptococcus dysgalactiae, vancomycin-susceptible Enterococcus faecalis; assay: MIC distributions from 2017 surveillance program; format: cell-based; settings: 2017 surveillance data, United States and Europe, 4 most relevant species
How it was run: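 Isolates came from the 2017 surveillance program: 70 US medical centers across 9 Census regions and 38 centers in 18 European countries. MICs were determined centrally at one reference laboratory by CLSI M07-A10 (2015) dilution methods. Isolate counts: S. aureus n = 8833, S. pyogenes n = 941, S. dysgalactiae n = 312, vancomycin-susceptible E. faecalis n = 1060. Distributions were plotted as histograms on a log MIC axis.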

[4] = final popPK model, typical value

CN[C@H]1C(=O)N[C@@H]2Cc3ccc(cc3)Oc3cc4cc(c3O[C@@H]3O[C@H](C(=O)O)[C@@H](O)[C@H](O)[C@H]3NC(=O)CCCCCCCCC(C)C)Oc3ccc(cc3Cl)[C@@H](O)[C@@H]3NC(=O)[C@H](NC(=O)[C@@H]4NC(=O)[C@@H](NC2=O)c2cc(cc(O)c2Cl)Oc2cc1ccc2O)c1ccc(O)c(c1)-c1c(O[C@H]2O[C@H](CO)[C@@H](O)[C@H](O)[C@@H]2O)cc(O)cc1[C@@H](C(=O)NCCCN(C)C)NC3=O [dalbavancin]
total volume of distribution ([1]; 3-compartment popPK model): ~15 L | T1/2 ([1]; calculated from 100 000 random samples drawn from mean and covariance of estimated model parameters): 8.77 days | Q2, distributional clearance ([1]; final popPK model, no IIV): 0.288 L/h | Q3, distributional clearance ([1]; final popPK model, no IIV): 2.11 L/h | V1, central volume of distribution [1, 4]: 3.04 L | V2 [1, 4]: 8.78 L | V3 [1, 4]: 3.28 L | fraction bound to serum albumin / plasma protein (serum albumin): approximately 93% | 2-log kill target, fAUC/MIC (S. aureus): 111.1 | total volume of distribution (Vd) [2]: ~16 L | total drug clearance ([2]; healthy subjects): approximately 0.04 L/h | fraction of dose excreted as minor metabolite ([2]; healthy volunteers, 1000 mg intravenous dose of dalbavancin, by 42 days postdose): 12% | fraction of dose excreted in the feces ([2]; healthy volunteers, 1000 mg intravenous dose, by 42 days postdose): one‐third | fraction of dose excreted in urine unmodified ([2]; healthy volunteers, 1000 mg intravenous dose): one‐third | terminal half-life ([2]; intravenous): > 14 days | total drug clearance ([2]; patients): ~0.058 L/h | rightmost histogram bar of the MIC distributions (highest MIC observed) [3]: 0.25

Reference: publication PMC7003773 (Clinical Pharmacology in Drug Development, 2019)
